OX1R antag-1 = antagonists of human orexin 1 receptor (OX1R); OX1R-expressing cells, FRET antagonist read-out; inhibition, % at 6.6 µM; 330,000 tested, 1.8% active; AID 485270, 2010; in the data active = inhibition mostly above about 38%, no sharp cut-off; inactive = mostly below about 40%
OX1R antag-2 = OX1R (HCRTR1) antagonists, primary screen, fluorescence, CHO/OX1R cells, Fluo-8 calcium, orexin A. Orexin/Hypocretin receptor type 1 (Homo sapiens), O43613. Fluo-8 calcium fluorescence. inhibition, % at 5 µM. 330,000 tested, 0.43% active;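 active = inhibition above its plate's threshold, mean inhibition of all tested compounds on the plate plus 3 SD, cut at about 37% in these data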
OXTR agonist = human OXTR agonists, primary screen, fluorescence, CHO-OTR cells, Fluo-8 calcium; Fluo-8 calcium fluorescence; normalized: DMSO 0%, oxytocin 100%; activation, % at 3 µM; 320,000 tested, 0.32% active; Oxytocin receptor (Homo sapiens), P30559;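 active = activation above the mean of all tested compounds plus 3 SD, cutoff set per screening run, cut at about 20% in these data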;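 note: peak over basal fluorescence ratio from a 100 s FLIPR kinetic read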
Target sequence (P30559 whole entry, looked up): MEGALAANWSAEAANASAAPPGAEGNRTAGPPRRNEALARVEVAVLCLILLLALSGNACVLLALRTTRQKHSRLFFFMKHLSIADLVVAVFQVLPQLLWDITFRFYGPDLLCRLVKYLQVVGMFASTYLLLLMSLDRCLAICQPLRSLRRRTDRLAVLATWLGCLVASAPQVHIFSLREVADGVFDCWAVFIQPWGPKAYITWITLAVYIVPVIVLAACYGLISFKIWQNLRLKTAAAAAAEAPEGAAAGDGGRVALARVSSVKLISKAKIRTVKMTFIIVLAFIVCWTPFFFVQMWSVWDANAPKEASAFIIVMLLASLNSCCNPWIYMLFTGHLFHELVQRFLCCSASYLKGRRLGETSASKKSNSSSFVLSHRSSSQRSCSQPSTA
CHO parental Ca = ATP-evoked calcium signal inhibitors, parental CHO, primary screen, counter-screen for OX1R antagonist project, cell-based, fluorescence, Fluo-8 calcium dye; parental CHO-K1, ATP-induced calcium, Fluo-8 fluorescence; inhibition, % at 5.6 µM; 330,000 tested, 0.63% active; AID 463079, 2010;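 active = inhibition above that plate's mean sample inhibition plus 3 SD, cut at about 26% in these data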
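Material: parental CHO cells / Compound: single nominal dose of 5.6 µM per compound / Signal: Fluo-8 fluorescence / Replicates: singlicate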
V1aR counter = agonists of human V1a receptor, primary screen, counter-screen for OXTR agonist project, fluorescence, CHO-V1R cells | 320,000 tested, 0.25% active | Vasopressin V1a receptor (Homo sapiens), P37288 | Fluo-8 calcium fluorescence, agonist mode; 0% DMSO, 100% 3 nM vasopressin | activation, % at 3 µM;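 active = activation above the mean activation of all tested compounds plus 3 SD, per screening run, cut at about 20% in these data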;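 note: signal is peak over basal fluorescence ratio across a 100 second FLIPR read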
OXTR potentiator = human OXTR potentiators, primary screen, fluorescence, CHO-OTR cells, Fluo-8 calcium; Oxytocin receptor (Homo sapiens), P30559; Fluo-8 calcium fluorescence, potentiator mode; 0% = oxytocin EC15, 100% = EC100; activation, % at 3 µM; 320,000 tested, 0.061% active;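 active = activation above that plate's cutoff, the mean activation of tested compounds plus 3 SD, cut at about 6.6% in these data, passing the limit was not always enough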
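Assay system: CHO cell line stably expressing human OTR | Also added: Oxytocin at about EC15, sub-maximal agonist stimulus | Times: Compound 6 min at room temperature before oxytocin, 100 s read | Measured by: Fluo-8 intracellular calcium fluorescence, ex 470-495, em 515-575 nm | Controls: EC15 oxytocin alone as 0%, 75 nM oxytocin as 100%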
OX1R HTRF conf = OX1R (HCRTR1) antagonists, confirmation, cell-based, HTRF; AID 492964, 2010; 1,800 tested, 49% active; shares compounds with OX1R antag-1; inhibition, % at 6.6 µM; OX1R-expressing cells, HTRF antagonist assay; in the data active = inhibition above about 55%;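 note: CHO cells expressing OX1R stimulated with orexin A at about EC80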
CHO-K1 HTRF = signal inhibition in parental CHO-K1 cells, counter-screen for OX1R antagonist project, cell-based, HTRF; HTRF counterscreen; 1,800 tested, 48% active; AID 493232, 2011; inhibition, % at 6.6 µM; shares compounds with OX1R antag-1; in the data active = inhibition above about 17%
Large screens that a line does not name were inactive (follow-up assays come after a bar, where shown). Shown are actives, neighbours in structure and some others; about 2.6% of the full set was active somewhere.

COc1c(C)cc(C(=O)C2CCCN(C(=O)c3cccc(-n4cccn4)c3)C2)cc1C (stereo not given)	OX1R antag-1 89.5 | OX1R HTRF conf 80.9 | CHO-K1 HTRF inactive
CCCN1C(=O)c2ccc(C(=O)Nc3ccc4c(c3)OCO4)cc2C1=O	none
CC(C)Cn1c(N)c(C(=O)COC(=O)CCNS(=O)(=O)c2ccccc2)c(=O)n(C)c1=O	OX1R antag-1 99 | OX1R HTRF conf inactive | CHO-K1 HTRF inactive
O=C(N/N=C/c1ccc(-c2ccc([N+](=O)[O-])cc2)o1)C(O)c1ccccc1 (stereo not given)	none
CC(C)(C)c1ccc(COC(=O)Nc2ccc(F)cc2)cc1	none
COCCNC(=O)c1ccc2c(c1)S(=O)(=O)c1ccccc1C2=O	OX1R antag-1 85.8 | OX1R HTRF conf inactive | CHO-K1 HTRF 83.8
CCCCn1c(N)c(N(CC)C(=O)c2ccc3c(c2)S(=O)(=O)c2ccccc2C3=O)c(=O)[nH]c1=O	OX1R antag-1 84.7 | OX1R HTRF conf inactive | CHO-K1 HTRF 17.6
Cc1[nH]c2ccccc2c1C(=O)C(=O)Nc1ccc2c(c1)OCO2	none
Cc1cnc([N+](=O)[O-])n1CCOC(=O)NC(=O)c1cccc(F)c1	OX1R antag-1 78 | OX1R HTRF conf 60 | CHO-K1 HTRF inactive
Cc1ccc(NS(=O)(=O)c2cc(C(=O)NCCSc3ccc(C)cc3)ccc2C)cc1	none
O=Nc1c(-c2ccccc2)cc2ccccn12	OX1R antag-1 153 | OX1R HTRF conf 64 | CHO-K1 HTRF 86
CC(=O)c1nnn(-c2ccc([N+](=O)[O-])cc2)c1C	OX1R antag-1 123 | OX1R HTRF conf inactive | CHO-K1 HTRF 59
O=C(COC(=O)c1cccc(NS(=O)(=O)/C=C/c2ccccc2)c1)Nc1ccccc1OC(F)F	none
CCCCC(=O)N/N=C/c1ccc(-c2ccc([N+](=O)[O-])cc2)o1	OX1R antag-1 102 | OX1R HTRF conf inactive | CHO-K1 HTRF inactive
COc1cc2nc(/C=C/c3cc(OC)c(OC)c(OC)c3)sc2cc1SC	OX1R antag-1 79 | OX1R HTRF conf 84 | CHO-K1 HTRF inactive
O=[N+]([O-])C1=CC=C2C(=NC3(CCCCC3)N2O)C1=NCCO	OX1R antag-1 83 | OX1R HTRF conf 73 | CHO-K1 HTRF 112
CC(C)C(NC(=O)c1ccccc1)C(=O)OCC(=O)N1CCN(c2ccccc2)CC1 (stereo not given)	none
N#Cc1cc([N+](=O)[O-])ccc1NC(=O)COC(=O)C1CC2CCCC(C1)C2=O (stereo not given)	OX1R antag-1 87.8 | OX1R HTRF conf inactive | CHO-K1 HTRF 43.3
CCCCCCCCn1ccc(=N)cc1	none
CC(=O)N1CCN(c2ccc([N+](=O)[O-])cc2C#N)CC1	OX1R antag-1 100 | OX1R HTRF conf inactive | CHO-K1 HTRF 47
CCCCCN(C(=O)CCC(=O)OCc1ccc(C(C)C)cc1)c1c(N)n(CCCC)c(=O)[nH]c1=O	none
O=C(Nc1ccon1)c1nc[nH]c1C(=O)N1CCN(c2ccccc2)CC1	none
CC[n+]1ccc(/C=C2\Sc3ccccc3N2CCCS(=O)(=O)[O-])c2ccccc21	OX1R antag-1 96.6 | OX1R HTRF conf inactive | CHO-K1 HTRF inactive
Cc1ccc(/C=C2\SC(=O)N(CCC(=O)N3CCN(C)CC3)C2=O)cc1	OX1R antag-1 126.4 | OX1R HTRF conf inactive | CHO-K1 HTRF 26.9
Nc1nc(Cl)cc(N2CCCC2)n1	none
CCCCn1c(N)c(N(CCOC)C(=O)COC(=O)C(C)Oc2ccc(Cl)cc2)c(=O)[nH]c1=O (stereo not given)	none
Cc1cccn2cc(-c3cccc(NC(=O)c4cccs4)c3)nc12	OX1R antag-1 111 | OX1R HTRF conf 93 | CHO-K1 HTRF inactive
